Compound activity as filed in PubChem BioAssay.
HGIII-sPLA2 inh = Inhibits HGIII-sPLA2 liposome hydrolysis, primary screen; inhibition, % at 12.2 µM; Q9NZ20; 0.56% of 370,000 active; AID 743126; QFRET BODIPY PC-A2 liposome hydrolysis, fluorescence;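 active = inhibition above mean plus 3 SD of compounds lying within the high and low control bounds, cut at about 19% in these data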;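 note: 0% = median of test compound wells and 100% = no enzyme DMSO wells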
Target sequence (Q9NZ20 whole entry, looked up): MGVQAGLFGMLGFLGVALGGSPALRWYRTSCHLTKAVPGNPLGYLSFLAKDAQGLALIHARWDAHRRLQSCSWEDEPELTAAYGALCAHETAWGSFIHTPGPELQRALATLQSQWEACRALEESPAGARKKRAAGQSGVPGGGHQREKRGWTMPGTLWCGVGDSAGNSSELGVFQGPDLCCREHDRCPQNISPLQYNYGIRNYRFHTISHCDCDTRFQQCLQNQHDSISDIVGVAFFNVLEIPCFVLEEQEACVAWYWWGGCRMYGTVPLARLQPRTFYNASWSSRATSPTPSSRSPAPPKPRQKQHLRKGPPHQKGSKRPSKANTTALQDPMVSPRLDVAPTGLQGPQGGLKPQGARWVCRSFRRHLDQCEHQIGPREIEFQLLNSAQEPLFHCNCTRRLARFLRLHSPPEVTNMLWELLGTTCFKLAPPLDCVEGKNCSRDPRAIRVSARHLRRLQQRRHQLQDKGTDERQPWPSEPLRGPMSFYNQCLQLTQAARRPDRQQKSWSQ
Hep lipid drop = modulators of hepatic lipid droplet formation; AML12 mouse hepatocytes, oleate lipid droplets, BODIPY imaging; 0.4% of 240,000 active; inhibition, % at 6.5 µM;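 active = lipid droplet intensity inhibited by at least 50%, with more than 500 cells counted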
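Material – AML12 mouse liver cells · Also added – oleate loading, 100 µM · Compound dosing – 6.5 µM single-point dosing · Times – overnight treatment with compound plus oleate · Measured by – fluorescence imaging, 20x objective, two fields per well · Read-out – percent inhibition of filter-corrected integrated lipid droplet intensity per well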
PfM18AAP inh = blocks P. falciparum M18 aspartyl aminopeptidase; inhibition, % at 7.35 µM; 1.2% of 290,000 active; recombinant PfM18AAP, H-Glu-NHMec fluorogenic cleavage; AID 1822;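 active = inhibition above the campaign mean inhibition over all tested compounds plus 3 SD, cut at about 28% in these data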;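 note: 0% = plate median of test compound wells and 100% = 2 mM ZnCl2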
m5-HT2A agonist = mouse HTR2A agonism via beta-arrestin recruitment. CHO-K1 mHTR2A beta-arrestin complementation, luminescence; percent of 30 µM serotonin response. activation, % at 7.6 µM. 0.66% of 360,000 active. AID 624169;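 active = activation above a run cutoff, the mean activation of all tested compounds plus 3 SD, cut at about 14% in these data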;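 note: 0% = plate median of compound wells and 100% = 30 µM serotonin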
CendR NRP1 mod = NRP-1/CendR interaction modulation; O14786; FAM-RPARPAR peptide binding to NRP-1, fluorescence polarization; inhibition, % at 25 µM; 0.85% of 360,000 active; AID 602438;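 active = inhibition or corrected inhibition above about 18%, plus a signal ratio from 0.5 to 1.5, limit read from the data, passing the limit was not always enough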
Arr AP2 block = inhibitors of human beta-arrestin and AP2 interaction; 0.31% of 340,000 active; FITC-arrestin peptide / GST-AP2 beads, flow cytometry; AP2 beta2 appendage carries R879A mutation; inhibition, % at 10 µM;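 active = inhibition above a set limit, near 3 SD of compounds lacking own fluorescence, cut at about 54% in these data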;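 note: plate controls were DMSO wells for no effect and 5 µM unlabelled arrestin peptide for full effect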
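system = GST-tagged AP2 beta2-adaptin appendage (R879A) on 4 µm glutathione beads | reagent = FITC-labelled arrestin peptide probe, 50 nM final | schedule = compound with beads 12 min RT, then probe 1 h RT | signal = HyperCyt-sampled flow cytometry, FL1 channel, ex 488/em 535 nm | read-out = percent response from loss of bead-bound FITC fluorescence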
* = called active by the depositor; ? = inconclusive; . = not tested or not shown; ! = a repeat was not active. Sampled rows, rich in hits. Any-hit rate of the full collection: about 3.3%.

SMILES | HGIII-sPLA2 inh | Hep lipid drop | PfM18AAP inh | m5-HT2A agonist | CendR NRP1 mod | Arr AP2 block
CCOc1ccc(NC(=O)c2c(O)[nH]c(=O)[nH]c2=O)cc1 | -6 | . | . | 6 | 6 | 5
COC(=O)C1=C(c2cccc(OC)c2OC)C[C@@H]2CC[C@H]1N2C(=O)NCc1ccccc1 | 1 | . | . | 1 | 16 | 3
COC(=O)C1=C(c2ccccc2)C[C@@H]2CC[C@H]1N2C | 2 | . | . | -3 | 25* | -5
Clc1ccc(-c2nc3ccc(Cl)cn3c2CN2CCOCC2)cc1 | -3 | -2 | -6 | -4 | 50* | -4
COC(=O)C1=C(c2cccc(OC)c2OC)C[C@@H]2CC[C@H]1N2C(=O)NCc1ccc(F)cc1 | 3 | . | . | -6 | 27* | -8
O=C(Cc1ccc(Cl)c(Cl)c1)NCC1(N2CCOCC2)CCCCC1 | -2 | -12 | -2 | -3 | -4 | 17
O=C1C=C2C=C[C@@H]3CC2(O1)[C@H]1CCCCN31 | 3 | . | . | -1 | 6 | 0
Cn1cc(C(=O)OCC(=O)Nc2ccccc2Cl)c2ccccc21 | 10 | . | . | 6 | 9 | -8
CCN(CC)c1ccc(N=Cc2c(O)n(-c3cc(OC)ccc3OC)c(=O)[nH]c2=O)cc1 | -14 | 40 | 34* | 6 | -85 | 15
O=P(Oc1ccc(-c2ccccc2)cc1)(N1CC1)N1CC1 | 6 | . | . | 4 | 0 | -5
CNc1ccc2nc3ccccc3[n+](C)c2c1 | 4 | -2 | -9 | -8 | 29* | 16
c1cncc(C2Nc3cccc4cccc(c34)N2)c1 | -1 | 1 | 35*! | 6 | 19 | 26
COc1ccc(CCN)cc1S(N)(=O)=O | 0 | . | . | -2 | 12 | .
O=C(O)Cn1cc(C=C2C(=O)NC(=O)NC2=O)c2ccccc21 | -2 | 4 | 27 | -3 | -21 | 5
N[C@H](CO)Cc1ccccc1 | 11 | . | . | 0 | -3 | 15
CN1CCCC1CCOC(C)(c1ccccc1)c1ccc(Cl)cc1 (stereo unspecified) | 10 | . | . | 1 | -2 | -7
COC(=O)C1=C(c2cccc(C#N)c2)C[C@@H]2CC[C@H]1N2C(=O)NC(C)C | 6 | . | . | -3 | 22* | 4
COC(=O)C1=C(c2ccc(-c3ccccc3)c(F)c2)C[C@@H]2CC[C@H]1N2C(=O)N1CCC(C)CC1 | -13 | . | . | -5 | 25* | -2
COc1ccc(-n2c(/C=C3/C(=O)Nc4ccccc43)nc3ccccc3c2=O)cc1 | 4 | 8 | -2 | 3 | -3 | 30
O=C(c1c[nH]c2ccc(S(=O)(=O)N3CCOCC3)cc2c1=O)N1CCC2(CC1)OCCO2 | 4 | 20 | 7 | 2 | 28* | -9
C=CCN(CC#CCO)Cc1ccc(OC)cc1OC | 4 | . | . | . | . | .
Oc1ccc(C[C@H]2NCCc3cc(O)c(O)cc32)cc1O | -8 | 1 | 82* | -1 | 22 | -4
COC(=O)C1=C(c2cccc(OCc3ccccc3)c2)C[C@@H]2CC[C@H]1N2C | -10 | . | . | -8 | 7 | .
Cn1cc(C(=O)OCC(=O)Nc2ccccc2)c2ccccc21 | 0 | . | . | 8 | 21* | -11
Cc1ccc(C(=O)C2CN3CCC2CC3)cc1 (stereo unspecified) | 0 | 2 | 0 | -5 | 26* | 0
SMILES | HGIII-sPLA2 inh | Hep lipid drop | PfM18AAP inh | m5-HT2A agonist | CendR NRP1 mod | Arr AP2 block
CN1Cc2cnnn2-c2ccccc2C1c1ccccc1 (stereo unspecified) | 4 | . | . | 2 | 2 | 2
CN1C2CCC1CC(OC(c1ccccc1)c1ccc(Cl)cc1)C2 (stereo unspecified) | -11 | . | . | . | . | .
O=C1NC(=O)C(C2CCOC2=O)N1 (stereo unspecified) | -5 | . | . | 3 | 4 | .
O=C(Cn1cc(C=C2C(=O)NC(=O)NC2=O)c2ccccc21)NCC1CCCO1 (stereo unspecified) | 7 | 7 | 32* | 0 | 0 | 33
O=C1NC(=O)C(=Cc2ccc(-c3ccc(S(=O)(=O)N4CCOCC4)cc3)o2)C(=O)N1 | 0 | -6 | -4 | -1 | -46 | -3
CC1=CC(C)CC(C)OC(=O)CC(c2ccc(O)cc2)NC(=O)C(Cc2c(Br)[nH]c3ccccc23)N(C)C(=O)C(C)NC(=O)C(C)C1 (stereo unspecified) | -44 | . | . | 7 | 6 | 0
O=C(Nc1ccc(Cl)cc1C(=O)c1ccccc1)c1ccccc1 | 0 | . | -1 | -3 | 25* | 4
CCCNC(=O)N1[C@H]2CC[C@@H]1C(C(=O)OC)=C(c1ccc(S(C)(=O)=O)cc1)C2 | 7 | . | . | -4 | 17 | 12
CC12CCCCC1N(O)CN2O (stereo unspecified) | 3 | . | -10 | -1 | 23* | -4
O=C(NCCN1CCC2(CC1)C(=O)NCN2c1ccccc1)c1ccc(F)cc1 | 9 | . | . | . | . | .
CN1C[C@H](CNC(=O)OCc2ccccc2)C[C@@H]2c3cccc4c3c(cn4C)C[C@H]21 | -17 | . | -1 | -1 | 23 | 12
C=CCN1C(=O)C2(C(C(=O)OCC)=C(N)Oc3ccccc32)c2c1c1ccccc1oc2=O (stereo unspecified) | -10 | -2 | 6 | 4 | 44* | 8
Cc1ccc(C[n+]2c(-c3ccc(C)cc3)cc(-c3ccc(C)cc3)cc2-c2ccc(C)cc2)cc1 | . | . | . | 17* | 7 | -2
CC(C)[C@]12O[C@H]1[C@@H]1O[C@]13[C@]1(O[C@H]1C[C@H]1C4=C(CC[C@@]13C)C(=O)OC4)[C@@H]2O | . | 87* | 0 | . | . | .
C[C@H](CO)N1C[C@H](C)[C@@H](CN(C)C(=O)Oc2ccc3ccccc3c2)OCc2cnnn2CCCC1=O | -13 | . | . | -2 | -4 | .
CC(C)(C)NC(=O)C1CN=C(c2ccccc2)c2cc(Cl)ccc2N1C(=O)C1CCC1 (stereo unspecified) | -2 | . | . | . | . | .
C[C@H]1CCC/C=C/C2C[C@H](O)CC2[C@H](O)/C=C/C(=O)O1 (stereo partly specified) | . | ? | 1 | -8 | -3 | 12
C=C[C@@H]1C2=CCOC(=O)C2=CO[C@H]1O[C@@H]1O[C@H](CO)[C@@H](O)[C@H](O)[C@H]1O | 1 | . | . | 4 | 24* | -3
Cn1cccc1/C=C1\C(=O)NC(=O)N(Cc2ccco2)C1=O | -10 | 2 | 15 | -1 | -30 | 16
O=C1C2CCN(CC2)C1Cc1ccc(OCCOc2ccccc2)cc1 (stereo unspecified) | 2 | . | 7 | -6 | 28* | 1
CN1CCN(c2ccc([N+](=O)[O-])c(Sc3ccccn3)c2)CC1 | 0 | 2 | 4 | 10 | 28* | 14
c1ccc(Nc2ccc(Nc3ccccc3)cc2)cc1 | 6 | . | . | -7 | 29* | 29
CCCNC(=O)N1[C@H]2CC[C@@H]1C(C(=O)OC)=C(c1ccc(OC(F)(F)F)cc1)C2 | 7 | . | . | -4 | 29* | 4
COC(=O)C1=C(c2ccc(S(C)(=O)=O)cc2)C[C@@H]2CC[C@H]1N2C | -3 | . | . | 3 | 35* | 1
CCCC1(CC(C)CC)C(=O)NC(=O)NC1=O (stereo unspecified) | -4 | . | . | -4 | -5 | .
